According to ChEMBL document CHEMBL2321838, “Chemistry and pharmacological studies of 3-alkoxy-2,5-disubstituted-pyridinyl compounds as novel selective α4β2 nicotinic acetylcholine receptor ligands that reduce alcohol intake in rats” (J Med Chem, 2013):
The source made the active and inactive calls. The calls are words filed in the database; no cut-off is given here.

Experiments:
[1] = biological target: T1, Neuronal acetylcholine receptor; alpha4/beta2 (Homo sapiens, UniProt P17787+P43681); assay: Agonist activity at human alpha4beta2 nACHR expressed in HEK293 cells assessed as […] by liquid scintillation counting analysis; format: cell-based
T1 sequence (P17787 whole entry): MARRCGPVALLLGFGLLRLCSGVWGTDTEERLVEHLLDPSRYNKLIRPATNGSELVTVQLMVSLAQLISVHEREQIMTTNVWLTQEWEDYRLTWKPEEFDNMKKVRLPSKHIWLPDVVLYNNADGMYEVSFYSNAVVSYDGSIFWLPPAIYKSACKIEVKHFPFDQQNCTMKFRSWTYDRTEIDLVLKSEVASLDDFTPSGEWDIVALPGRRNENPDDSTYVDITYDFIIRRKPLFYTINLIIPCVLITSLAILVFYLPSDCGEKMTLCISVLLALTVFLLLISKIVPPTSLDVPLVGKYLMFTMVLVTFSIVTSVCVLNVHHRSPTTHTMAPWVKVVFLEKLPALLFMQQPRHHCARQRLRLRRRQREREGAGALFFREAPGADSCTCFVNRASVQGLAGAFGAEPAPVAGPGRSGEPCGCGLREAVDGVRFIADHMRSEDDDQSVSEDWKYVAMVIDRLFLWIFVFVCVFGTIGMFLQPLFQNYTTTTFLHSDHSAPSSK
T1 sequence (P43681 whole entry): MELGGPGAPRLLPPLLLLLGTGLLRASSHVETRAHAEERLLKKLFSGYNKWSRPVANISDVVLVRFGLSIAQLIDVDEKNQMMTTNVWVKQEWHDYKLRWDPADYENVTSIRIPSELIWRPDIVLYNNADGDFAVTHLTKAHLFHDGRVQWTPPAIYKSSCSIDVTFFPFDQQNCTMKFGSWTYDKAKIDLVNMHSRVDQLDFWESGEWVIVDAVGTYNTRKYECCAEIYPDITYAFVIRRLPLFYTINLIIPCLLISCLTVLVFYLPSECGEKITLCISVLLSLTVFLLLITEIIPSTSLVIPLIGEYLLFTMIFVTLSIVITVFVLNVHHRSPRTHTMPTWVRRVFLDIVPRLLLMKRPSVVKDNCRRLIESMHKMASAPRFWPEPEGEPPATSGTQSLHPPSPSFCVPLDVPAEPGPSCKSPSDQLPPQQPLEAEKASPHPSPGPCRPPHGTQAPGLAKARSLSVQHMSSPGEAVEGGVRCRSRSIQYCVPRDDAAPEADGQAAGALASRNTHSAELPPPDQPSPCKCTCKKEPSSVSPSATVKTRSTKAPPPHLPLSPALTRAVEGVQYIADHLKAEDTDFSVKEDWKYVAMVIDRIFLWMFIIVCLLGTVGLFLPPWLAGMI

[2] = biological target: T2, Neuronal acetylcholine receptor; alpha3/beta4 (Rattus norvegicus, UniProt P04757+P12392); assay: Agonist activity at rat alpha3beta4 nACHR expressed in HEK293 cells assessed as […] by liquid scintillation counting analysis; format: cell-based
T2 sequence (P04757 whole entry): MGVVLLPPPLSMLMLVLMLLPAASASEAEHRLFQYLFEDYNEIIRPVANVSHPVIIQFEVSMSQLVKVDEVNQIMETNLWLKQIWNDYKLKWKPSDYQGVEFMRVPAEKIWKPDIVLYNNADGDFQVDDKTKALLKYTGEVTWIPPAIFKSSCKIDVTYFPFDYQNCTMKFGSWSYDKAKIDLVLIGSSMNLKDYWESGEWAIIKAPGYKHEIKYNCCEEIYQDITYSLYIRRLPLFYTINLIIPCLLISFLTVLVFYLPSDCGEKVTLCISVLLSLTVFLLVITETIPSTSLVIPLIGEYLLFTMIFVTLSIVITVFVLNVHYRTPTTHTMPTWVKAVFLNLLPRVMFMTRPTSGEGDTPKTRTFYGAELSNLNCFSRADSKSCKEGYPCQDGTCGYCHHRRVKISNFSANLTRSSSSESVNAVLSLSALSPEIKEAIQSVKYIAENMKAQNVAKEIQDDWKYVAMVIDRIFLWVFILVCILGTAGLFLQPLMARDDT
T2 sequence (P12392 whole entry): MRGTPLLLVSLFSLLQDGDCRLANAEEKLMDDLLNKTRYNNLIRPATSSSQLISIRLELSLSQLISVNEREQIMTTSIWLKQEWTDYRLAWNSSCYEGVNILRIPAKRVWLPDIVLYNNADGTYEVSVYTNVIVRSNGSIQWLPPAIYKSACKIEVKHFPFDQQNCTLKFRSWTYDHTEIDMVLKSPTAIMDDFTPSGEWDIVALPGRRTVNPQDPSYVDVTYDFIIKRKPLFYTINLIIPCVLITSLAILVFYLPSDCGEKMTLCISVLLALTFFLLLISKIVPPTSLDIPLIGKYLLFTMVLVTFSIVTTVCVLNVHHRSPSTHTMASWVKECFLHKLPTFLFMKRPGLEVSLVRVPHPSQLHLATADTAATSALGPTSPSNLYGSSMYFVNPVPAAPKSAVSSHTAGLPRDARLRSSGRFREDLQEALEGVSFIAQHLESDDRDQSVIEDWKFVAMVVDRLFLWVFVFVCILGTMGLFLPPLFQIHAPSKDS

[3] = biological target: T2, Neuronal acetylcholine receptor; alpha3/beta4; assay: Desensitization of rat alpha3beta4 nACHR expressed in HEK293 cells assessed as inhibition of 86Rb+ efflux preincubated for 10 mins measured after 2 hrs by liquid scintillation counting analysis; format: cell-based
[4] = system: Mustela putorius furo; assay: Toxicity in ferret assessed as induction of retching at 0.5 mg/kg, sc measured for 60 mins; format: organism-based; parameters: dose 0.5 mg/kg, route subcutaneous; settings: in vivo, 1 h
Summary of the method: (§1)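 Male ferrets (0.9−1.5 kg), food withheld overnight, water ad libitum. Drug in 0.9% saline, given subcutaneously in the subscapular region after a 30 min acclimation in an individual polycarbonate enclosure. Emesis and nausea-linked behaviours (retching, oral stereotypy, backward walking, locomotion) were scored by 60 min observation with video recording. Affected animals were then given granisetron plus dexamethasone 1 mg/kg i.p.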

[5] = system: Mustela putorius furo; assay: Toxicity in ferret assessed as reduction in locomotor behavior at 0.5 mg/kg, sc measured 1.05 mins to 1 hr post injection; format: organism-based; parameters: dose 0.5 mg/kg, route subcutaneous; settings: in vivo; summary of the method: as §1
[6] = system: Mustela putorius furo; assay: Toxicity in ferret assessed as induction of licking behavior at 0.5 mg/kg, sc measured 2.20 mins post injection; format: organism-based; parameters: dose 0.5 mg/kg, route subcutaneous; settings: in vivo, 132 s; summary of the method: as §1
[7] = system: Mustela putorius furo; assay: Toxicity in ferret assessed as induction of emetic episodes at 0.5 mg/kg, sc measured for 60 mins; format: organism-based; parameters: dose 0.5 mg/kg, route subcutaneous; settings: in vivo, 1 h; summary of the method: as §1
[8] = system: Mustela putorius furo; assay: Toxicity in ferret assessed as backward walking episodes at 0.5 mg/kg, sc measured 2.20 mins post injection; format: organism-based; parameters: dose 0.5 mg/kg, route subcutaneous; settings: in vivo, 132 s; summary of the method: as §1
[9] = system: Mustela putorius furo; assay: Toxicity in ferret assessed as increase in breathing at 0.5 mg/kg, sc measured for 60 mins; format: organism-based; parameters: dose 0.5 mg/kg, route subcutaneous; settings: in vivo, 1 h; summary of the method: as §1
[10] = system: Mustela putorius furo; assay: Toxicity in ferret assessed as cessation of movement at 0.5 mg/kg, sc measured for 60 mins; format: organism-based; parameters: dose 0.5 mg/kg, route subcutaneous; settings: in vivo, 1 h; summary of the method: as §1
[11] = organism: Rattus norvegicus; assay: Selectivity ratio of Ki for rat alpha3beta4 nACHR to rat alpha4beta2 nACHR
[12] = organism: Rattus norvegicus; assay: Selectivity ratio of Ki for rat alpha7 nACHR to rat alpha4beta2 nACHR
[13] = organism: Rattus norvegicus; assay: Displacement of [3H]-Epibatidine from rat nACHR fore-brain by liquid scintillation counting analysis
[14] = biological target: Neuronal acetylcholine receptor; alpha4/beta2 (Rattus norvegicus) (UniProt P09483+P12390); assay: Ratio of (-)-nicotine Ki to compound Ki for rat alpha4beta2 nACHR; format: protein-complex assay
[15] = biological target: T1, Neuronal acetylcholine receptor; alpha4/beta2; assay: Agonist activity at human alpha4beta2 nACHR expressed in HEK293 cells assessed as […] by liquid scintillation counting analysis relative to nicotine; format: cell-based
[16] = system: Mustela putorius furo; assay: Toxicity in ferret assessed as induction of emetic episodes at 1 to 30 mg/kg, sc measured for 60 mins; format: organism-based; parameters: dose 1-30 mg/kg, route subcutaneous; settings: in vivo, 1 h
Summary of the method: (§2)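 Male ferrets (0.9–1.5 kg), food withheld overnight, water ad libitum. After 30 min acclimation alone in an enclosure, single s.c. subscapular injection (1–30 mg/kg in 0.9% saline); emetic episodes and nausea-related stereotypical behaviours (gagging, licking, backward walking) scored by 60 min observation with video recording; n = 6.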

[17] = system: Rattus norvegicus; assay: Reduction of alcohol intake in alcohol-preferring rat at […], sc after 2 to 24 hrs; format: functional, organism-based; parameters: dose 0.33 mg/kg
[18] = system: Rattus norvegicus; assay: Reduction of alcohol intake in sc dosed alcohol-preferring rat after 2 to 24 hrs relative to vehicle-treated control; format: functional, organism-based
Summary of the method: (§3)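 Adult male selectively bred alcohol-preferring (P) rats with two-bottle access (water, alcohol) in Richter tubes, 12:12 light–dark, 22 °C. After stable baseline, single s.c. injection of 0.33, 1 or 3 mg/kg or vehicle; alcohol and water intake (g/kg) read at 2, 4, 6 and 24 h. Crossover, random assignment, ≥3 days between injections, n = 18; mean ± SEM.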

[19] = system: Rattus norvegicus; assay: Reduction of alcohol intake in alcohol-preferring rat at 3 mg/kg, sc after 6 to 24 hrs; format: functional, organism-based; parameters: dose 3 mg/kg; summary of the method: as §3
[20] = system: Rattus norvegicus; assay: Reduction of alcohol intake in alcohol-preferring rat at 1 mg/kg, sc after 24 hrs; format: functional, organism-based; parameters: dose 1 mg/kg; summary of the method: as §3
[21] = system: Mustela putorius furo; assay: Toxicity in ferret assessed as induction of stereotypical behavior at 1 to 30 mg/kg, sc measured for 60 mins; format: organism-based; parameters: dose 1-30 mg/kg, route subcutaneous; settings: in vivo, 1 h; summary of the method: as §2
[22] = biological target: Neuronal acetylcholine receptor; alpha3/beta4 (Rattus norvegicus) (UniProt P04757+P12392); assay: Agonist activity at rat alpha3beta4 nACHR expressed in HEK293 cells assessed as stimulation of 86Rb+ efflux after 2 hrs by liquid scintillation counting analysis relative to nicotine; format: cell-based
[23] = biological target: T1, Neuronal acetylcholine receptor; alpha4/beta2; assay: Desensitization of human alpha4beta2 nACHR expressed in HEK293 cells assessed as inhibition of 86Rb+ efflux preincubated for 10 mins measured after 2 hrs by liquid scintillation counting analysis; format: cell-based
[24] = biological target: T2, Neuronal acetylcholine receptor; alpha3/beta4; assay: Displacement of [3H]-Epibatidine from rat alpha3beta4 nACHR expressed in HEK293 cell membranes by liquid scintillation counting analysis; parameters: species or system Membrane

Structure (SMILES)	EC50 ([1]; hek293)	EC50 ([2]; hek293)	IC50 [3] [µM]	Ratio Ki [11]	Ratio Ki [12]	Emax [15] [%]	also measured
CCCCC#Cc1cnc(C)c(OC[C@@H]2CCCN2)c1	Not Active	Not Active	–	–	–	–	–
Cc1ncc(C#CCCCCF)cc1OC[C@@H]1CCN1	Not Active	Not Active	> 10	–	–	–	–
c1cnc2cc3c(cc2n1)[C@@H]1CNC[C@H]3C1 [VARENICLINE]	–	–	–	–	–	–	Activity [4]: Toxic; Activity [5]: Toxic; Activity [6]: Toxic; Activity [7]: Non-toxic; Activity [8]: Toxic; Activity [9]: Toxic; Activity [10]: Toxic; EC50 ([2]; read-out: EC50): 21 µM
Cc1ncc(C#CCCCCCl)cc1OC[C@@H]1CCN1	Not Active	Not Active	> 10	17000	13000	–	Ratio Ki [13]: 32
Cc1ncc(C#CCCCCO)cc1OC[C@@H]1CCN1	–	Not Active	> 10	70000	40000	20	Ratio Ki [14]: 2; EC50 ([1]; read-out: EC50): 0.45 µM
CCCCC#Cc1cnc(C)c(OC[C@@H]2CCN2)c1	–	Not Active	> 10	19000	7800	15	Activity [16]: Non-toxic; Activity [17]: inactive; Activity [18]: Dose-dependent effect; Activity [19]: Active; Activity [20]: Active; Activity [21]: Non-toxic
OCCCCC#Cc1cncc(OC[C@@H]2CCN2)c1	–	–	–	31000	11000	–	Emax [22]: 12%; IC50 [23]: 0.011 µM; EC50 ([2]; read-out: EC50): 30 µM
CCCCC#Cc1cnc(C(F)(F)F)c(OC[C@@H]2CCN2)c1	–	–	–	–	–	–	Ki [24]: > 100 µM; Ratio Ki [13]: > 100000
Cc1ncc(C#CC2CC2)cc1OC[C@@H]1CCN1	–	Not Active	> 10	16000	16000	17	–
